Experimental findings from PubChem BioAssay AID588399 (Southern Research Specialized Biocontainment Screening …, 2011) are described below.

Molecules are shown by their SMILES. Inconclusive results are not listed. Activity calls are given as the source filed them.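 Rule for the calls: active = toxic compounds, with cells under 80% alive at a tested dose; inconclusive = one replicate called active, the other inactive; inactive = the rest.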

Test [1] can be described thus: viability loss of bladder carcinoma 5637 line – cell-based, set 4, cytotoxicity control for bacterial capsule biogenesis inhibitors, dose response (AID 588399). To be noted: Bladder 5637 cells viability, CellTiter-Glo, 72 h; at 300 µM (top of the series). In a few lines: (§1)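 test system = bladder carcinoma 5637 cell line | benchmarks = Hyamine toxic control, untreated cells reference | timing = 72 h compound exposure of cells | read-out basis = percent viability versus mean of untreated cell-only wells, plus CC50 | technique = CellTiter-Glo luminescence | compound = 8 concentrations, 2.3–300 µM | replication = duplicates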

Test [2] deals with Bladder 5637 cells viability, CellTiter-Glo, 72 h. Described as above. An outline of the steps: as §1

By viability is commonly meant a read-out of living cells in per cent, often relative to untreated cells. Take `O=C(Nc1ccc(Br)cc1)c1ccc2ncsc2c1`: the viability in test [1] is 142% (inactive). Still for that read-out and setting: under `COc1ccc(NC(=O)c2ccc3nc[nH]c3c2)cc1` stands 104% (inactive); under `O=C(Nc1ccccn1)c1ccc2nc[nH]c2c1`, 94.7% (inactive). For orientation: CC50 means the concentration at which the toxic effect on the cells reaches its halfway point. With `O=C(Nc1nc2ccc(OC(F)(F)F)cc2s1)c1ccc(Br)s1`, the CC50 in test [2] is 24.6 µM. On the same count and under the same terms, under `COc1ccc2nc(NC(=O)c3ccc(Br)s3)[nH]c2c1` stands 4.43 µM. Turning to `O=C(NCc1ccco1)c1ccc2nc[nH]c2c1`, the viability in test [1] was 111% (inactive). `COc1ccc2nc(NC(=O)c3cc(Br)c(Br)s3)[nH]c2c1`: in test [2], the half-maximal cytotoxic concentration (CC50) is less than 2.34 µM. On the same count and under the same terms, under `O=C(Nc1cccnc1)c1ccc2ncsc2c1` stands 28.3 µM; under `O=C(Nc1ccc(Cl)cc1)c1ccc2[nH]ccc2c1`, 14.1 µM. Take `O=C(Nc1ccc(F)cc1)c1ccc2nc[nH]c2c1`: the viability in test [1] was 83% (inactive).
